# Rows were chosen to be rich in hits. Some 2% of all compounds tested hit in one or more screens of this group.
# PfM18AAP inh = blocks P. falciparum M18 aspartyl aminopeptidase; recombinant PfM18AAP, H-Glu-NHMec fluorogenic cleavage; inhibition, % at 7.35 µM; hit rate 1.2% among 290,000;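 active means inhibition above the campaign mean inhibition over all tested compounds plus 3 SD, cut at about 28% in these data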;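 further: 0% = plate median of test compound wells and 100% = 2 mM ZnCl2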
# Tb hexokinase = blocks Trypanosoma brucei hexokinase 1 activity; hit rate 0.11% among 220,000; recombinant TbHK1, G6PDH-coupled NADH A340; inhibition, % at 10 µM;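 active means inhibition of 50% or more in the single-dose primary screen; inactive means inhibition below 50%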
# RBBP9 inhibitor = blocks human serine hydrolase RBBP9; O75884; recombinant RBBP9, FP-Rh probe fluorescence polarization; inhibition, % at 7.94 µM; hit rate 0.2% among 220,000; AID 1515;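 active means inhibition above the campaign mean of all tested compounds plus 3 SD, cut at about 14% in these data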;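 further: plate controls were DMSO wells with RBBP9 for no effect and wells lacking RBBP9 protein for full effect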
# Target sequence (O75884 whole entry, looked up): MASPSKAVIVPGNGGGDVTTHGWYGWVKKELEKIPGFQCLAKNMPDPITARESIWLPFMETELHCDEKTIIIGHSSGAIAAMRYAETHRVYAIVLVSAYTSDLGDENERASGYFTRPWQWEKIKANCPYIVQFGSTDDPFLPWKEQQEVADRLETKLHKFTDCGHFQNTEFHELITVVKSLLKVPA
#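 Test system: recombinant human RBBP9. Quantity: 2.5 µM RBBP9 dispensing solution, before mixing. Detection: FP readout at 525/598 nm. Reagent: Serine-hydrolase probe FP-Rh, 375 nM pre-mixing. Measure: % inhibition. Control set: DMSO-treated enzyme wells and wells lacking RBBP9. Buffer or medium: Tris-NaCl-Pluronic buffer, pH 8.0. Times: preincubation 30 min plus labeling 45 min at 25 °C.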
# zVAD death inh = L929 zVAD cell death inhibition; viability rescue, % at 10 µM; L929 zVAD necroptosis rescue, ATP luminescence, 24 h; with zVAD 60 µM; hit rate 0.38% among 220,000; AID 1377;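 active means activation, scaled between plate controls, above about 75%, limit read from the data; inactive means activation under that limit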;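 further: 0% = zVAD with DMSO and 100% = DMSO alone without zVAD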
# TNF necrop inh = TNF-alpha cell death inhibition in Jurkat FADD-/- cells; activation (protection from cell death), % at 10 µM; hit rate 0.068% among 220,000; Jurkat FADD-/- TNF necroptosis rescue, ATP luminescence, 24 h; 0 = TNF only, 100 = no-TNF cells;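 active means activation, meaning protection from cell death, of at least 50% relative to plate controls; inactive means activation below 50%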;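 further: necroptosis triggered by 40 ng/mL TNF-alpha added together with compound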
# Lipid droplet = modulators of hepatic lipid droplet formation; AML12 mouse hepatocytes, oleate lipid droplets, BODIPY imaging; inhibition, % at 6.5 µM; hit rate 0.4% among 240,000; AID 1656;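 active means lipid droplet intensity inhibited by at least 50%, with more than 500 cells counted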
#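 Test system: AML12 mouse liver cells; schedule: overnight exposure; technique: high-content imaging of BODIPY-stained droplets and DAPI nuclei; read-out: % inhibition of corrected integrated BODIPY droplet signal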
# Lipid drop inh = confirmation of inhibitors of hepatic lipid droplet formation; AML12 mouse hepatocytes, BODIPY lipid droplet imaging; droplets induced with 100 µM oleic acid; AID 463183; inhibition, % at 5.2 µM; hit rate 65% among 870; shares compounds with Lipid droplet;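 active means inhibition of lipid droplet metric at least 50%, with more than 300 cells in each of four replicates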;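 further: plate controls were DMSO with oleic acid for no effect and 5 µM Triacsin-C for full effect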
# AML12 cytotox = counter-screen for cytotoxicity in AML12 mouse hepatocytes; shares compounds with Lipid droplet; DAPI nuclear morphology cytotoxicity imaging; stronger effect = higher value; cells fed 100 µM oleate overnight; z-score at 5 µM; hit rate 3% among 870; in the data active means z-score above about 6.3;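 further: compound exposure lasted overnight at 37 °C before fixation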
# AML12 tox ATP = AML12 hepatocyte cytotoxicity, confirmed; shares compounds with Lipid droplet; AML12 mouse hepatocyte viability, ATP luminescence; cells loaded with 100 µM oleic acid; cytotoxicity, % at 50 µM; 530 tested, under 10 active; AID 463219;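 active means cytotoxicity above 50% in each of four replicates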;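 further: compound exposure lasted overnight at 37 °C before the ATP read; 0% = DMSO-treated cells and 100% = wells with no cells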
# * marks the source's active call; other numbers are inactive results; · = no result shown.
SMILES,PfM18AAP inh,Tb hexokinase,RBBP9 inhibitor,zVAD death inh,TNF necrop inh,Lipid droplet,Lipid drop inh,AML12 cytotox,AML12 tox ATP
CCNC(=S)N1CCc2cc(OC)c(OC)cc2C1COc1ccc(F)cc1 (stereo unspecified),5,-2,-7,1,2,60*,97*,-0.0057,3
Cc1cc(C)n(-c2cccc3cccnc23)n1,-5,-2,-3,-1,-2,0,·,·,·
Cc1ccc2c(c1)sc(-c1ccc(N(C)C)cc1)[n+]2C,21,·,·,·,·,-145,·,·,·
CN(c1cccc(NC(=O)CCSc2ccccc2)c1)S(C)(=O)=O,7,1,-7,2,-2,15,·,·,·
Cc1cc(=O)oc2cc(OCC(=O)NCCCN3CCCC3=O)ccc12,1,·,·,·,·,52*,21,-0.74,·
COc1cccc(N2C(=O)CC(N3CCC(C(N)=O)(N4CCCCC4)CC3)C2=O)c1 (stereo unspecified),-98,0,-3,0,-1,3,·,·,·
CCOc1ccccc1NC(=O)CSCC(=O)Nc1ccccc1,6,12,-8,-1,3,57*,96*,1.4,2
COc1ccc(NC(=S)NC(=O)c2ccccc2Cl)cc1,-2,-1,2,1,0,57*,39,0.017,·
CN(C1=C(N2CCCCC2)C(=O)c2ccccc2C1=O)c1ccccc1,6,2,7,0,-3,79*,114*,0.76,11
COc1nccnc1NS(=O)(=O)c1ccc(NCc2cc(Br)ccc2O)cc1,6,·,·,·,·,64*,15,-0.0013,·
Cc1ccccc1N1CCN(C2CCCN(C(=O)c3cn4cccc(C)c4n3)C2)CC1 (stereo unspecified),7,·,·,·,·,-4,·,·,·
O=C(Cn1nnc(-c2cccs2)n1)NNC(=O)c1ccccc1Cl,-1,5,-9,0,1,-6,·,·,·
CCOc1ccc(CCNC(=O)CCS(=O)(=O)c2ccc(Br)cc2)cc1OCC,2,·,·,·,·,54*,92*,0.049,12
COc1ccc(N=NC2C(=O)N(c3ccccc3)N=C2C)cc1 (stereo unspecified),-1,·,·,·,·,52*,102*,-0.5,10
COc1ccc(OC)c(CNC(=O)CCCc2cn(C)c3ccccc23)c1,4,0,0,·,2,82*,96*,0.28,·
CN(CCNC(=O)c1cc2c(=O)n(C)c3ccccc3c2n1C)Cc1ccccc1,-12,-3,-3,64,-1,·,·,·,·
CCOC(=O)C(NC(=O)CC)(N1CCc2ccccc2C1)C(F)(F)F (stereo unspecified),3,2,3,0,0,·,·,·,·
COc1ccccc1NS(=O)(=O)c1cc(NC(=O)c2cc3ccccc3oc2=O)ccc1C,-4,-12,-1,1,2,58*,52,-0.64,·
COc1ccc(-n2c(C)cc(/C=C3\SC(=S)N(Cc4ccco4)C3=O)c2C)cc1,5,-10,-3,4,1,46,·,·,·
O=C(NCCO)c1ccc(-c2nnc(Nc3ccc(O)cc3)c3ccccc23)cc1,-4,·,·,·,·,-1,·,·,·
CC(Cc1n[nH]c(=S)n1N)c1ccccc1 (stereo unspecified),27,·,·,·,·,3,·,·,·
CCCc1nc2ccccc2c(C(=O)OC(C)C(=O)NCc2ccc3c(c2)OCO3)c1CC (stereo unspecified),-3,1,-4,1,6,84*,103*,-0.11,-6
Cc1[nH]n(-c2ccccc2)c(=O)c1N=Nc1ccc(C(=O)O)cc1,5,·,·,·,·,51*,31,-0.38,·
FC(F)(F)c1ccc(/C=N/n2c(COc3ccccc3)n[nH]c2=S)cc1,7,·,·,·,·,10,·,·,·
Cn1c(SCC(=O)N2CCOCC2)nc2c(c1=O)SCC2,-2,·,·,·,·,7,·,·,·
SMILES,PfM18AAP inh,Tb hexokinase,RBBP9 inhibitor,zVAD death inh,TNF necrop inh,Lipid droplet,Lipid drop inh,AML12 cytotox,AML12 tox ATP
COc1cc(/C=C\C(=O)OCn2nnc3ccccc3c2=O)cc(OC)c1OC,0,-15,2,15,-4,57*,25,-0.6,·
Cc1cc(C)nc(NCCO)n1,3,-2,-3,3,1,81*,30,-0.23,·
Cc1cc2c(cc1S(=O)(=O)Nc1cccc(C)c1C)n(C)c(=O)c(=O)n2C,3,·,·,·,·,54*,66,-0.54,·
CCOC(=O)CC1(NC(=O)C2CCC(=O)N(Cc3ccccc3F)C2)CCCCC1 (stereo unspecified),1,·,·,·,·,16,·,·,·
CCCCOP(=O)(c1ccc(N(C)C)cc1)C(O)c1ccc(C(C)C)cc1 (stereo unspecified),7,·,·,·,·,4,·,·,·
CCOC(=O)c1c(CN(C)C)n(-c2ccccc2)c2cc(Br)c(OC)cc12,-2,0,-7,0,3,8,·,·,·
O=C(Nc1ccccc1)C1=C[C@@H](C2CCCCC2)C[C@@H](OCc2ccc(CO)cc2)O1,4,-7,-8,0,-3,53*,65*,-0.34,8
